In data set [1] the target is T1, Broad substrate specificity ATP-binding cassette transporter ABCG2 (Homo sapiens, UniProt Q9UNQ0).
T1 sequence (Q9UNQ0 whole entry): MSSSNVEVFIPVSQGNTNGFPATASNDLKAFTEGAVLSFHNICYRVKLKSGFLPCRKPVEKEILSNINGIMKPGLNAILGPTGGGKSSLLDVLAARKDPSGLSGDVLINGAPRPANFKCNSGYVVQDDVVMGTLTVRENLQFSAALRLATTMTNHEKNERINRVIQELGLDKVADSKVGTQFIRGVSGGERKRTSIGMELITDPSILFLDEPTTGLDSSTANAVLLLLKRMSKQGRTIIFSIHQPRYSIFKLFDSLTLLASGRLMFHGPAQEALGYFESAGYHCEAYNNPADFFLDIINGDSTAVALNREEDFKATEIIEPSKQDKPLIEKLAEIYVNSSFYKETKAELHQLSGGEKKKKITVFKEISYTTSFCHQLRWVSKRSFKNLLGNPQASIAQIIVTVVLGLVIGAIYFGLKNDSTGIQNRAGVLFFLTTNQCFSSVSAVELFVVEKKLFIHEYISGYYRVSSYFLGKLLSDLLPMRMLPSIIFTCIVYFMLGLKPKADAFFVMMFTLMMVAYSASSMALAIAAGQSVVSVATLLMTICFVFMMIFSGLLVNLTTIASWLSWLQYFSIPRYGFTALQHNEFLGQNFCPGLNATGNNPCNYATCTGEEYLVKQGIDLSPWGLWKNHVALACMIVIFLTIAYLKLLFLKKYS
The experiment in a line: Inhibition of BCRP (unknown origin) expressed in MDCK cells assessed as reduction in Hoechst 33342 efflux at 100 uM preincubated for 30 mins followed by Hoechst 3334 addition measured after 30 mins by fluorescence assay. Format: cell-based. The note with it: 0.5 h. The method, boiled down:
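Interference with BCRP-mediated transport of the fluorescent substrate Hoechst 33342. Not active defined at 100 μM. Means of three independent experiments, duplicate samples.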

Data set [2] can be described thus: Efflux ratio of apparent permeability from basolateral to apical over apical to basolateral side in human Caco2 cells at 100 uM after 120 mins. Format: ADME, cell-based. To be noted: Caco-2. The method, boiled down:
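Bidirectional permeability across Caco-2 monolayers. Papp expressed as the basolateral-to-apical over apical-to-basolateral (BA/AB) ratio. Values from two independent experiments. A ratio >2 is read as substrate behaviour, <2 as inhibitor.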
On the technique in general: Caco-2 monolayers are a common model of the intestinal barrier.

For data set [3], the target named is T2, Multidrug resistance-associated protein 1 (Homo sapiens, UniProt P33527). The experiment in a line: Inhibition of MRP1 (unknown origin) expressed in MDCK cells assessed as reduction in calcein-AM efflux at 100 uM preincubated for 30 mins followed by calcein-AM addition measured after 30 mins by fluorescence assay. The note with it: 0.5 h. The class given is cell-based. The method, boiled down: (§1)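 Interference with MRP1-mediated transport of pro-fluorescent calcein-AM, reported as EC50. Not active defined at 100 μM. Means of three independent experiments, duplicate samples.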

In data set [4] the target is T3, ATP-dependent translocase ABCB1 (Homo sapiens, UniProt P08183). The experiment in a line: Inhibition of MDR1 (unknown origin) expressed in MDCK cells assessed as reduction in ATP consumption after 2 hrs by ATPlite assay. Format: cell-based. The method, boiled down:
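ATP cell level depletion measured in MDCK-MDR1 cells. Means of three independent experiments, samples analysed in duplicate.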
On the technique in general: Cellular ATP, detected with luciferase, serves as a proxy for viable cell number.

The target of data set [5] is T3, ATP-dependent translocase ABCB1. The experiment in a line: Inhibition of MDR1 (unknown origin) expressed in MDCK cells assessed as reduction in calcein-AM efflux preincubated for 30 mins followed by calcein-AM addition measured after 30 mins by fluorescence assay. The class given is cell-based. The method, boiled down: (§2)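 Competition with P-gp-mediated efflux of the pro-fluorescent substrate calcein-AM in MDCK-MDR1 cells, reported as EC50. Means of three independent experiments, samples in duplicate.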

For data set [6] the target is unchanged. The experiment in a line: Inhibition of MDR1 (unknown origin) expressed in MDCK cells assessed as increase in doxorubicin-induced cytotoxicity at 10 uM after 48 hrs by MTT assay relative to control. Format: cell-based. Details: scale not given: the % may be the effect or the level left. The method, boiled down: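 MDCK-MDR1 cells treated for 48 h with compound at 10 μM, alone or together with doxorubicin at 10 μM. Antiproliferative effect compared with doxorubicin 10 μM alone.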
Background: Tetrazolium dyes change colour on reduction, which living cells bring about.

For data set [7], the system named is MDCK. The experiment in a line: Downregulation of MDR1 protein expression in MDCK-MDR1 cells at 10 uM after 48 hrs by immunoblot analysis. Format: functional, cell-based. The note with it: Canis lupus familiaris. The method, boiled down: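 Immunoblot of P-gp in MDCK-MDR1 cells treated at 10 μM for 48 h, with untreated cells as control. Protein extracted after incubation, actin used as loading control. Blot representative of 3 experiments.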

Data set [8] is described as follows: Inhibition of P-gp (unknown origin). Details: species or system Homo sapiens. The method, boiled down: as §2
Data set [9] concerns MDCK. The experiment in a line: Cytotoxicity against MDCK cells over-expressing MDR1 at 0.1 to 25 uM after 48 to 72 hrs by MTT assay. The class given is ADME, cell-based, Canis lupus familiaris. To be noted: dog.
For data set [10], the target named is T2, Multidrug resistance-associated protein 1. Put plainly: Inhibition of MRP1 (unknown origin) expressed in MDCK cells assessed as reduction in calcein-AM efflux preincubated for 30 mins followed by calcein-AM addition measured after 30 mins by fluorescence assay. Format: cell-based. The method, boiled down:
as §1

Each structure is given as a SMILES string. Activity calls are given as the source filed them.

T3 sequence (P08183 whole entry): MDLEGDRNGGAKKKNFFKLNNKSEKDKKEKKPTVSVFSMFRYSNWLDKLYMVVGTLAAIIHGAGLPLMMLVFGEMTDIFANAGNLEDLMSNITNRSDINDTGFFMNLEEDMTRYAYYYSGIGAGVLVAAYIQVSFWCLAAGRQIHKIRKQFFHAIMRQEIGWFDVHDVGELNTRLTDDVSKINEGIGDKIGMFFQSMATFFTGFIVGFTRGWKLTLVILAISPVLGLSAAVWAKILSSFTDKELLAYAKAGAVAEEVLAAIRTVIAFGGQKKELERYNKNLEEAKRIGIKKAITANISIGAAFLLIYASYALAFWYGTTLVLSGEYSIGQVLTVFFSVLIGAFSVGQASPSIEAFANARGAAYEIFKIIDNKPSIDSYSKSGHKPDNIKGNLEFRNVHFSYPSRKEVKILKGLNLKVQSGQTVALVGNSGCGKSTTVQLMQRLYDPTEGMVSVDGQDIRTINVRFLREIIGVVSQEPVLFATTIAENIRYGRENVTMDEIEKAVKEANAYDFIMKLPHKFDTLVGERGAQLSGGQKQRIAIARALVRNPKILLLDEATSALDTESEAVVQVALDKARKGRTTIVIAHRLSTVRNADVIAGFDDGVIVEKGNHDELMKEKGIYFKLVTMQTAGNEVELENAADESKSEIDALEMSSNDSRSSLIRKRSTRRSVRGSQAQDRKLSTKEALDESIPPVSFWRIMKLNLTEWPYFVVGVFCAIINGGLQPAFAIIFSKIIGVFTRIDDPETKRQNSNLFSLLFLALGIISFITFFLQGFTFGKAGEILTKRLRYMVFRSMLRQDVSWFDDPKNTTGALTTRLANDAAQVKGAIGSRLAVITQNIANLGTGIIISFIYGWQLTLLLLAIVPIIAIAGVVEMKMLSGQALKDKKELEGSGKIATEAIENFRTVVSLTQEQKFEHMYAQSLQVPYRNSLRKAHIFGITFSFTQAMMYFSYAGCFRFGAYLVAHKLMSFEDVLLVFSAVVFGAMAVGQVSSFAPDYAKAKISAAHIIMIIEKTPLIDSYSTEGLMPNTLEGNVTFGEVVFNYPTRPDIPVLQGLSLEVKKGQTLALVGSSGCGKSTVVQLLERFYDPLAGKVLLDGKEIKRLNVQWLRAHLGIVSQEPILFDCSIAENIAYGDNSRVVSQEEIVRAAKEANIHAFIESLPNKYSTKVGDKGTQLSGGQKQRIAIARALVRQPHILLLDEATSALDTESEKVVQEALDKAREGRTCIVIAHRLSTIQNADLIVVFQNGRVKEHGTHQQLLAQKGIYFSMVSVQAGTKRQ
T2 sequence (P33527 whole entry): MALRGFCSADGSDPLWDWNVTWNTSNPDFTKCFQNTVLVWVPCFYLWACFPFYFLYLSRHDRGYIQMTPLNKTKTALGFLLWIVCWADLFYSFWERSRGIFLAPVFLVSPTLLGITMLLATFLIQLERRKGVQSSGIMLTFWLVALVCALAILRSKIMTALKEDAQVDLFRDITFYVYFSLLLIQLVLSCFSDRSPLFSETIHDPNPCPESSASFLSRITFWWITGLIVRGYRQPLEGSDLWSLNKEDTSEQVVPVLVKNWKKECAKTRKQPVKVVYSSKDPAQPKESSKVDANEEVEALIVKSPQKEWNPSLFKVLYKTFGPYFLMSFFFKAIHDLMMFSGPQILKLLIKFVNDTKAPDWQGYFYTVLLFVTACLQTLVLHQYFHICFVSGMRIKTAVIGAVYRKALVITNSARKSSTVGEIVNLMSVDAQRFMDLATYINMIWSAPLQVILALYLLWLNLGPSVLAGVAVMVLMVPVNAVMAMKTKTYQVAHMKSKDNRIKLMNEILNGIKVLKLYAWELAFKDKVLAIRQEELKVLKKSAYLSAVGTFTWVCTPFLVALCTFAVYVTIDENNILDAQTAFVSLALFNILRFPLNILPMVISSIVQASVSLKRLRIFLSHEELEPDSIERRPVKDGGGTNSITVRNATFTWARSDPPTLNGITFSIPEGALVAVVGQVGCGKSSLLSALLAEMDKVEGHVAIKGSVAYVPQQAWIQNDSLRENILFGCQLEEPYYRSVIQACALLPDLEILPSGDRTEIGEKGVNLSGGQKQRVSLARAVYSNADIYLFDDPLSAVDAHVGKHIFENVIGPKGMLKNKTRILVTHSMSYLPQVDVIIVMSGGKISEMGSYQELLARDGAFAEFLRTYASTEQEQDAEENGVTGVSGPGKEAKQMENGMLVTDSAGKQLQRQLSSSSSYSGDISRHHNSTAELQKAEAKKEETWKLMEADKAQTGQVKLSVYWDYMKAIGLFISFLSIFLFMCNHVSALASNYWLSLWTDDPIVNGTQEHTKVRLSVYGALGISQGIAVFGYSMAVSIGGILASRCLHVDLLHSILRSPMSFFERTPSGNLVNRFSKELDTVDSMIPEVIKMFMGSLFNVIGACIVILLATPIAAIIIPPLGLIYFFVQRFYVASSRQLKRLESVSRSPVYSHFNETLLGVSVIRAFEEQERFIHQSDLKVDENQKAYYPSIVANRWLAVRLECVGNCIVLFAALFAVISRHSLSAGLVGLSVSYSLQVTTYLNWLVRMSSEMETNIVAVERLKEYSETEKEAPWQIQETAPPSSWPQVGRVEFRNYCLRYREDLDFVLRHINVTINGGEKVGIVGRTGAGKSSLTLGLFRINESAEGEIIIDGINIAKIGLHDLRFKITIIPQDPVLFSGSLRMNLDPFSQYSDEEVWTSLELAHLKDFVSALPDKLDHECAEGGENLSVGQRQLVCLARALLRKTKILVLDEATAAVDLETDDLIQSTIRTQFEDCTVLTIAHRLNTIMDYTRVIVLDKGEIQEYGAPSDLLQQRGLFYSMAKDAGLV

Regarding `COc1cc2c(cc1OC)CN(Cc1ccc(-c3ccc(O)cc3N)cc1)CC2`, the results for the “inhibition (INH)” value in data set [1], in data set [3] and in [4] were “Not Active”, “Not Active” and “Active”, respectively. Also, in [2], the efflux ratio at 2 h, 100 µM was 4.5. For the same compound, the EC50 in [5] was 5.4 µM.
Consider `COc1cc2c(cc1OC)CN(Cc1ccc(-c3ccc(O)cc3F)cc1)CC2`, for which the figures for the “inhibition (INH)” value in data set [1], in data set [3] and in [4] were “Not Active”, “Not Active” and “Active”, respectively. Besides, the efflux ratio at 2 h, 100 µM in data set [2] was determined as 4.5. Further, the EC50 in data set [5] was 2.17 µM.
`COc1cc2c(cc1OC)CN(Cc1ccc(-c3ccc(O)c(N)c3)cc1)CC2`: the entries for the “inhibition (INH)” value in data set [1], in [3] and in data set [4] were “Not Active”, “Not Active” and “Active”, respectively. Further, the efflux ratio at 2 h, 100 µM in [2] was 7.5. The EC50 in data set [5] was 6.9 µM.
As for `COc1cc2c(cc1OC)CN(Cc1ccc(-c3ccc(O)cc3)cc1[N+](=O)[O-])CC2`, the “inhibition (INH)” value in data set [1] is recorded as “Not Active”; in [3], “Not Active”; in data set [4], “Active”. In addition, in data set [2], the efflux ratio at 2 h, 100 µM came to 5.8. Besides, the EC50 in data set [5] is 8.4 µM.
`COc1cc2c(cc1OC)CN(Cc1ccc(-c3ccc(O)cc3)cc1)CC2`: in data set [6], the Activity turned out to be 20%. The result in the data set on MDCK [7] was inactive. The “inhibition (INH)” value in data set [4] was “Active”. Besides, the response in data set [8] was half-maximal at 0.69 µM (EC50).
Turning to `COc1cc2c(cc1OC)CN(Cc1ccc(-c3ccc(O)cc3OC)cc1)CC2`, the “inhibition (INH)” value was “Not Active” in data set [1] and “Active” in data set [4]. For the same compound, the Activity result was “Non-Toxic” with MDCK [9] and 60% in data set [6]. For the same compound, the efflux ratio at 2 h, 100 µM in data set [2] is 3.5. Besides, the results for the EC50 in data set [10] and in data set [5] were 62 µM and 1.86 µM, respectively. Besides, in the data set with MDCK [7], the result was inactive.
Regarding `COc1cc(-c2ccc(CN3CCc4cc(OC)c(OC)cc4C3)cc2)ccc1O`, the “inhibition (INH)” value in data set [1] was “Not Active”; in data set [3] it was “Not Active”; in data set [4], “Active”. Besides, the efflux ratio at 2 h, 100 µM in data set [2] turned out to be 3.9. Besides, the 50% effective concentration (EC50) in data set [5] is 2 µM.
`COc1cc2c(cc1OC)CN(Cc1ccc(-c3ccc(O)cc3)c(F)c1)CC2`: the “inhibition (INH)” value was “Not Active” in data set [1], “Not Active” in [3] and “Active” in data set [4]. Also, the efflux ratio at 2 h, 100 µM in [2] is 3.7. The EC50 in [5] is 6.2 µM.
With `COc1cc2c(cc1OC)CN(Cc1ccc(-c3ccc(O)c([N+](=O)[O-])c3)cc1)CC2`, the “inhibition (INH)” value is “Not Active” in data set [1] and “Active” in data set [4]. In addition, the efflux ratio at 2 h, 100 µM in data set [2] is 6.3. Besides, the EC50 is 28.9 µM in data set [10] and 12.7 µM in [5].
Consider `COc1cc2c(cc1OC)CN(Cc1ccc(-c3ccc(O)cc3)c(OC)c1)CC2`, for which the “inhibition (INH)” value was “Not Active” in [1] and “Active” in data set [4]. Also, the Activity entry is recorded as “Non-Toxic” in the data set on MDCK [9] and 15% in data set [6]. Besides, the efflux ratio at 2 h, 100 µM in data set [2] amounted to 4.4. The results for the half-maximal effective concentration (EC50) in data set [10] and in data set [5] were 38 µM and 1.51 µM, respectively. The outcome in the data set on MDCK [7] was inactive.
Consider `COc1cc2c(cc1OC)CN(Cc1ccc(-c3ccc(O)cc3[N+](=O)[O-])cc1)CC2`, for which the “inhibition (INH)” value in data set [1] is on record as “Not Active”; in data set [3] it was “Not Active”; in data set [4], “Active”. Besides, the efflux ratio at 2 h, 100 µM in [2] is 11.2. The EC50 in [5] was 2.54 µM.
In the case of `COc1cc2c(cc1OC)CN(Cc1ccc(-c3ccc(O)cc3)cc1F)CC2`, the “inhibition (INH)” value in data set [1] is given as “Not Active”; in data set [3] it was “Not Active”; in [4], “Active”. The efflux ratio at 2 h, 100 µM in data set [2] was 4.1. In addition, the EC50 in data set [5] is 4.73 µM.
Take `COc1cc(-c2ccc(O)cc2)ccc1CN1CCc2cc(OC)c(OC)cc2C1`: the “inhibition (INH)” value is on record as “Not Active” in data set [1], “Not Active” in [3] and “Active” in [4]. Further, the Activity entry is recorded as “Non-Toxic” with MDCK [9] and 15% in data set [6]. Besides, in [2], the efflux ratio at 2 h, 100 µM was determined as 4.5. Also, the outcome with MDCK [7] was inactive. Besides, the EC50 in [5] is 1.6 µM.
Turning to `COc1cc2c(cc1OC)CN(Cc1ccc(-c3ccc(O)cc3)c([N+](=O)[O-])c1)CC2`, the “inhibition (INH)” value in data set [1] is listed as “Not Active”; in [3], “Not Active”; in data set [4], “Active”. In data set [2], the efflux ratio at 2 h, 100 µM stood at 2.9. In data set [5], the EC50 was 15.2 µM.
In the case of `COc1cc2c(cc1OC)CN(Cc1ccc(-c3ccc(O)c(F)c3)cc1)CC2`, the “inhibition (INH)” value in data set [1] is on record as “Not Active”; in [3], “Not Active”; in data set [4] it was “Active”. The efflux ratio at 2 h, 100 µM in [2] came to 4.9. Besides, the EC50 in data set [5] is 2.8 µM.

What is called efflux ratio is the permeability from basolateral to apical divided by that in the opposite direction, in the common usage. One may read the EC50 as the midpoint of the concentration-response curve.

The values are drawn from ChEMBL document CHEMBL4257505, “New tetrahydroisoquinoline-based P-glycoprotein modulators: decoration of the biphenyl core gives selective ligands” (Medchemcomm, 2018).
